Here are results for three molecules from ChEMBL document CHEMBL5674867, “The SUV39H1 inhibitor chaetocin induces differentiation and shows synergistic cytotoxicity with other epigenetic drugs in acute myeloid leukemia cells” (Blood Cancer J, 2015).

Active and inactive are the calls of the source. No cut-off for these calls is given here.

For assay [1], the system named is KG-1a. Kind of assay: Induction of myeloid differentiation in human KG-1a cells at 0.5 uM measured after 12 hrs by Liu's staining method. It counts as functional, cell-based. Summed up: (§1)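 Cells treated for 12 h, spun onto slides by cytospin, stained with Liu's reagent A for 1 min and then reagent B for 2.5 min. Morphology read by light microscopy. KG-1a was grown in IMDM with 15% FBS; HL-60 and U937 in RPMI with 10% FBS.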

In assay [2] the test system is HL-60. Kind of assay: Induction of myeloid differentiation in human HL-60 cells at 0.5 uM measured after 12 hrs by Liu's staining method. It counts as functional, cell-based. The method, boiled down:
as §1

Assay [3] has as its system U-937. Briefly: Induction of myeloid differentiation in human U-937 cells at 0.5 uM measured after 12 hrs by Liu's staining method. It counts as functional, cell-based. Summed up:
as §1

Assay [4] concerns KG-1a. Briefly: Induction of myeloid differentiation in human KG-1a cells at 50 nM measured after 12 hrs by Liu's staining method. It counts as functional, cell-based. Summed up:
(§2)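 Cells received single epigenetic inhibitors or combinations and were collected by cytospin. After Liu's staining (reagent A 1 min, reagent B 2.5 min), differentiated cells were counted under a light microscope. Mean ± s.e. of three independent experiments.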

Assay [5] concerns U-937. Kind of assay: Induction of myeloid differentiation in human U-937 cells at 50 nM measured after 12 hrs by Liu's staining method. It counts as functional, cell-based. Summed up:
as §2

Assay [6] relates to HL-60. Kind of assay: Induction of myeloid differentiation in human HL-60 cells at 50 nM measured after 12 hrs by Liu's staining method. It counts as functional, cell-based. Summed up: as §2
The test system of assay [7] is U-937. Briefly: Cytotoxicity against human U-937 cells assessed as decrease in cell viability measured after 48 hrs by MTT assay. It counts as functional, cell-based. The settings on record: U-937, 48 h.
Assay [8] concerns KG-1a. Briefly: Cytotoxicity against human KG-1a cells assessed as decrease in cell viability measured after 48 hrs by MTT assay. It counts as functional, cell-based. For orientation: Tetrazolium assays rely on reduction of a dye to a coloured formazan, in cell work by metabolically active cells.
Assay [9] concerns U-937. Briefly: Cytotoxicity against human U-937 cells assessed as decrease in cell viability measured after 24 hrs by MTT assay. The settings on record: U-937, 24 h. It is filed as functional, cell-based. Summed up:
(§3)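 MTT viability read 24 h after exposure over a low concentration range (0–25 μM for one inhibitor, 0–100 for the other as printed). IC50 was derived for each line. Culture: HL-60 and U937 in RPMI + 10% FBS, KG-1a in IMDM + 15% FBS.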

The test system of assay [10] is HL-60. Briefly: Cytotoxicity against human HL-60 cells assessed as decrease in cell viability measured after 24 hrs by MTT assay. It counts as functional, cell-based. To be noted: HL-60, 24 h. Summed up: as §3
Assay [11] concerns KG-1a. Briefly: Cytotoxicity against human KG-1a cells assessed as decrease in cell viability measured after 24 hrs by MTT assay. It counts as functional, cell-based. The method, boiled down: as §3
In assay [12] the test system is U-937. Briefly: Cytotoxicity against human U-937 cells at 20 nM assessed as decrease in cell viability in combination with 0.5 uM SAHA measured after 24 hrs by MTT assay. It counts as functional.
The test system of assay [13] is KG-1a. Kind of assay: Cytotoxicity against human KG-1a cells at 20 nM assessed as decrease in cell viability in combination with 0.5 uM SAHA measured after 24 hrs by MTT assay. It counts as functional.
Assay [14] relates to HL-60. Briefly: Cytotoxicity against human HL-60 cells assessed as decrease in cell viability measured after 48 hrs by MTT assay. It is filed as functional, cell-based. The settings on record: HL-60, 48 h.
Assay [15] relates to HL-60. Kind of assay: Cytotoxicity against human HL-60 cells at 20 nM assessed as decrease in cell viability in combination with 0.5 uM SAHA measured after 24 hrs by MTT assay. It counts as functional.

Regarding `O=C(CCCCCCC(=O)Nc1ccccc1)NO`, the result in the assay on KG-1a [1], in the assay with HL-60 [2] and in the assay with U-937 [3] was Active.
On to `Cc1sc2c(c1C)C(c1ccc(Cl)cc1)=N[C@@H](CC(=O)OC(C)(C)C)c1nnc(C)n1-2`, for which the outcome in the assay with KG-1a [4], with U-937 [5] and with HL-60 [6] was Active.
For the molecule `CN1C(=O)[C@@]23C[C@]4([C@]56C[C@@]78SS[C@@](CO)(C(=O)N7[C@H]5Nc5ccccc56)N(C)C8=O)c5ccccc5N[C@@H]4N2C(=O)[C@]1(CO)SS3` [CHAETOCIN], the IC50 (usually the concentration that inhibits the measured activity by half) was 0.082 nM in the assay on U-937 [7]; 0.095 nM in the assay on KG-1a [8]; 0.096 nM with U-937 [9]; 0.153 nM in the assay on HL-60 [10]; 0.103 nM in the assay with KG-1a [11]; 0.127 nM with HL-60 [14]. For the same molecule, the values for the Activity in the assay with U-937 [12], in the assay with KG-1a [13] and in the assay with HL-60 [15] were 20%, 40% and 40%, respectively.
